In ChEMBL document CHEMBL1649151, “Urinary bactericidal activity of Doripenem versus that of levofloxacin in patients with complicated urinary tract infections or pyelonephritis” (Antimicrob Agents Chemother, 2009):
Converted amounts (≈) assume the structure as drawn.

Experiments:
Escherichia coli [1] = experiment: Antimicrobial activity against Escherichia coli 1655646 A-Y isolated from patient with pyelonephritis assessed as >3-log reduction in urinary bacterial titer after 4 hrs; assay type: functional, Urine
Method in brief: (§1)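 Urine was collected before dosing and on day 3 of i.v. therapy (steady state), in 4-h intervals from infusion start (0–4 to 20–24 h), stored at −80°C and sterile filtered. It was serially diluted twofold (1:0 to 1:131,072) in the patient's drug-free pre-dose urine. Microdilution used an inoculum of 1.0 x 10^6–9.5 x 10^6 CFU/ml, incubated 18 h at 37°C, then subcultured 24 h on blood agar. The endpoint was >99.9% kill, reported as reciprocal titer.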

Enterococcus faecalis [2] = experiment: Antimicrobial activity against Enterococcus faecalis 2297262-10 B-V isolated from patient with pyelonephritis assessed as >3-log reduction in urinary bacterial titer after 4 hrs; assay type: functional, Urine; method in brief: as §1
Escherichia coli [3] = experiment: Antimicrobial activity against Escherichia coli 2062716 B-R isolated from patient with pyelonephritis assessed as >3-log reduction in urinary bacterial titer after 16 hrs; assay type: functional, Urine
Method in brief: (§2)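 Patient urine was collected on day 3 of i.v. therapy (steady state) over 4-h intervals after infusion start, stored at –80°C, and sterile filtered. It was twofold serially diluted (1:0 to 1:131,072) in the patient's own pre-dose drug-free urine, inoculated to 1.0 x 10^6–9.5 x 10^6 CFU/ml, and incubated for 18 h at 37°C. Subcultures were grown on blood agar for 24 h. The UBT is the reciprocal of the highest dilution giving >99.9% kill.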

Escherichia coli [4] = experiment: Antimicrobial activity against Escherichia coli 1821386 B-D isolated from patient with pyelonephritis assessed as >3-log reduction in urinary bacterial titer after 16 hrs; assay type: functional, Urine
Method in brief: (§3)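 Urine was collected on day 3 of i.v. therapy (steady state) over 4-h intervals from infusion start (0–4 to 20–24 h), stored at –80°C and sterile filtered. It was serially diluted twofold (1:0 up to 1:131,072) in the patient's own pre-dose drug-free urine. Microdilution used a final inoculum of 1.0 x 10^6 to 9.5 x 10^6 CFU/ml, incubated 18 h at 37°C in air. 10 µl was subcultured onto 5% blood Columbia agar for 24 h at 37°C. The bactericidal endpoint was >99.9% (>3-log) kill, reported as a reciprocal titer.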

Serratia marcescens = experiment: Antimicrobial activity against Serratia marcescens 2297260 B-U isolated from patient with pyelonephritis assessed as >3-log reduction in urinary bacterial titer after 12 hrs; assay type: functional, Urine
Pseudomonas aeruginosa [5] = experiment: Antimicrobial activity against Pseudomonas aeruginosa 1821383 B-E isolated from patient with pyelonephritis by Etest; assay type: functional
Escherichia coli [6] = experiment: Antimicrobial activity against Escherichia coli 1889647 B-H isolated from patient with pyelonephritis by Etest; assay type: functional
Enterococcus faecalis [7] = experiment: Antimicrobial activity against Enterococcus faecalis 2297262-10 B-V isolated from patient with pyelonephritis by Etest; assay type: functional
Escherichia coli [8] = experiment: Antimicrobial activity against Escherichia coli 1655646 A-Y isolated from patient with pyelonephritis assessed as >3-log reduction in urinary bacterial titer after 12 hrs; assay type: functional, Urine; method in brief: as §1
Enterococcus faecalis [9] = experiment: Antimicrobial activity against Enterococcus faecalis 2297262-10 B-V isolated from patient with pyelonephritis assessed as >3-log reduction in urinary bacterial titer after 12 hrs; assay type: functional, Urine; method in brief: as §1
Escherichia coli [10] = experiment: Antimicrobial activity against Escherichia coli 1821386 B-D isolated from patient with pyelonephritis assessed as >3-log reduction in urinary bacterial titer after 8 hrs; assay type: functional, Urine; method in brief: as §3
Escherichia coli [11] = experiment: Antimicrobial activity against Escherichia coli 1780064 A-X isolated from patient with pyelonephritis assessed as >3-log reduction in urinary bacterial titer after 8 hrs; assay type: functional, Urine; method in brief: as §3
Pseudomonas aeruginosa [12] = experiment: Antimicrobial activity against Pseudomonas aeruginosa 2062713 B-Q isolated from patient with pyelonephritis assessed as >3-log reduction in urinary bacterial titer after 4 hrs; assay type: functional, Urine
Escherichia coli [13] = experiment: Antimicrobial activity against Escherichia coli 2062716 B-R isolated from patient with pyelonephritis assessed as >3-log reduction in urinary bacterial titer after 24 hrs; assay type: functional, Urine; method in brief: as §2
Enterococcus faecalis [14] = experiment: Antimicrobial activity against Enterococcus faecalis 2297262-10 B-V isolated from patient with pyelonephritis assessed as >3-log reduction in urinary bacterial titer after 24 hrs; assay type: functional, Urine; method in brief: as §1
Staphylococcus aureus = experiment: Antimicrobial activity against Staphylococcus aureus 1889640 A-Z isolated from patient with pyelonephritis assessed as >3-log reduction in urinary bacterial titer after 20 hrs; assay type: functional, Urine
Escherichia coli [15] = experiment: Antimicrobial activity against Escherichia coli 1821385 B-C isolated from patient with pyelonephritis assessed as >3-log reduction in urinary bacterial titer after 20 hrs; assay type: functional, Urine; method in brief: as §3
Enterococcus faecalis [16] = experiment: Antimicrobial activity against Enterococcus faecalis 2215770 B-T isolated from patient with pyelonephritis assessed as >3-log reduction in urinary bacterial titer after 16 hrs; assay type: functional, Urine; method in brief: as §1
Escherichia coli [17] = experiment: Antimicrobial activity against Escherichia coli 1821385 B-C isolated from patient with pyelonephritis by Etest; assay type: functional
Escherichia coli [18] = experiment: Antimicrobial activity against Escherichia coli 2297257 B-W isolated from patient with pyelonephritis by Etest; assay type: functional
Escherichia coli [19] = experiment: Antimicrobial activity against Escherichia coli 1821385 B-C isolated from patient with pyelonephritis assessed as >3-log reduction in urinary bacterial titer after 12 hrs; assay type: functional, Urine; method in brief: as §3
Escherichia coli [20] = experiment: Antimicrobial activity against Escherichia coli 1780063 B-A isolated from patient with pyelonephritis assessed as >3-log reduction in urinary bacterial titer after 12 hrs; assay type: functional, Urine; method in brief: as §1
[21] = test system: Staphylococcus haemolyticus; experiment: Antimicrobial activity against Staphylococcus haemolyticus 1949819 B-M isolated from patient with pyelonephritis assessed as >3-log reduction in urinary bacterial titer after 12 hrs; assay type: functional, Urine
Escherichia coli [22] = experiment: Antimicrobial activity against Escherichia coli 2062717 B-P isolated from patient with pyelonephritis assessed as >3-log reduction in urinary bacterial titer after 8 hrs; assay type: functional, Urine
Escherichia coli [23] = experiment: Antimicrobial activity against Escherichia coli 1949826 B-L isolated from patient with pyelonephritis assessed as >3-log reduction in urinary bacterial titer after 8 hrs; assay type: functional, Urine; method in brief: as §2
Escherichia coli [24] = experiment: Antimicrobial activity against Escherichia coli 1949825 B-K isolated from patient with pyelonephritis assessed as >3-log reduction in urinary bacterial titer after 8 hrs; assay type: functional, Urine; method in brief: as §2
Escherichia coli [25] = experiment: Antimicrobial activity against Escherichia coli 1889646 B-F isolated from patient with pyelonephritis assessed as >3-log reduction in urinary bacterial titer after 8 hrs; assay type: functional, Urine; method in brief: as §3
Escherichia coli [26] = experiment: Antimicrobial activity against Escherichia coli 1889645 B-I isolated from patient with pyelonephritis assessed as >3-log reduction in urinary bacterial titer after 4 hrs; assay type: functional, Urine; method in brief: as §3
Escherichia coli [27] = experiment: Antimicrobial activity against Escherichia coli 1889646 B-F isolated from patient with pyelonephritis assessed as >3-log reduction in urinary bacterial titer after 24 hrs; assay type: functional, Urine; method in brief: as §3
Escherichia coli [28] = experiment: Antimicrobial activity against Escherichia coli 1780063 B-A isolated from patient with pyelonephritis assessed as >3-log reduction in urinary bacterial titer after 24 hrs; assay type: functional, Urine; method in brief: as §1
Escherichia coli [29] = experiment: Antimicrobial activity against Escherichia coli 1821385 B-C isolated from patient with pyelonephritis assessed as >3-log reduction in urinary bacterial titer after 24 hrs; assay type: functional, Urine; method in brief: as §3
Enterococcus faecalis [30] = experiment: Antimicrobial activity against Enterococcus faecalis 2215770 B-T isolated from patient with pyelonephritis assessed as >3-log reduction in urinary bacterial titer after 20 hrs; assay type: functional, Urine; method in brief: as §1
Escherichia coli [31] = experiment: Antimicrobial activity against Escherichia coli 2062717 B-P isolated from patient with pyelonephritis assessed as >3-log reduction in urinary bacterial titer after 20 hrs; assay type: functional, Urine
Escherichia coli [32] = experiment: Antimicrobial activity against Escherichia coli 2297257 B-W isolated from patient with pyelonephritis assessed as urinary bactericidal titer

`C[C@H]1COc2c(N3CCN(C)CC3)c(F)cc3c(=O)c(C(=O)O)cn1c23.C[C@H]1COc2c(N3CCN(C)CC3)c(F)cc3c(=O)c(C(=O)O)cn1c23.O` [LEVOFLOXACIN] showed a urinary bactericidal titer (Escherichia coli [1]) of 2048 reciprocal titer, a Time (Enterococcus faecalis [2]) of 0 h and a urinary bactericidal titer (Escherichia coli [3]) of 256 reciprocal titer. For the same compound, the urinary bactericidal titer (Escherichia coli [4]) was 4096 reciprocal titer, the urinary bactericidal titer (Serratia marcescens) was 128 reciprocal titer and the MIC (Pseudomonas aeruginosa [5]) was 0.25 µg/mL. For the same compound, the MIC (Escherichia coli [6]) was < 0.03 µg/mL, the MIC (Enterococcus faecalis [7]) was > 32 µg/mL and the urinary bactericidal titer (Escherichia coli [8]) was 2048 reciprocal titer. It also gave a urinary bactericidal titer (Enterococcus faecalis [9]) of 0 reciprocal titer, a urinary bactericidal titer (Escherichia coli [10]) of 8192 reciprocal titer and a urinary bactericidal titer (Escherichia coli [11]) of 512 reciprocal titer. The urinary bactericidal titer (Pseudomonas aeruginosa [12]) was 8 reciprocal titer, the urinary bactericidal titer (Escherichia coli [13]) was 64 reciprocal titer and the Time (Enterococcus faecalis [14]) was 0 h. The urinary bactericidal titer (Staphylococcus aureus) was 64 reciprocal titer.
For `C[C@@H](O)[C@H]1C(=O)N2C(C(=O)O)=C(S[C@@H]3CN[C@H](CNS(N)(=O)=O)C3)[C@H](C)[C@H]12` [DORIPENEM], the urinary bactericidal titer (Escherichia coli [15]) was 8192 reciprocal titer, the urinary bactericidal titer (Enterococcus faecalis [16]) was 512 reciprocal titer and the MIC (Escherichia coli [17]) was 0.03 µg/mL (≈ 0.0713 µM). For the same compound, the MIC (Escherichia coli [18]) was 0.015 µg/mL (≈ 0.0357 µM), the urinary bactericidal titer (Escherichia coli [19]) was 32800 reciprocal titer and the urinary bactericidal titer (Escherichia coli [20]) was 4096 reciprocal titer. The urinary bactericidal titer [21] was 1024 reciprocal titer, the urinary bactericidal titer (Escherichia coli [22]) was 1024 reciprocal titer and the urinary bactericidal titer (Escherichia coli [23]) was 32800 reciprocal titer. For the same compound, the urinary bactericidal titer (Escherichia coli [24]) was 4096 reciprocal titer, the urinary bactericidal titer (Escherichia coli [25]) was 32800 reciprocal titer and the urinary bactericidal titer (Escherichia coli [26]) was 65500 reciprocal titer. For the same compound, the urinary bactericidal titer (Escherichia coli [27]) was 65500 reciprocal titer, the urinary bactericidal titer (Escherichia coli [28]) was 1024 reciprocal titer and the urinary bactericidal titer (Escherichia coli [29]) was 256 reciprocal titer. The urinary bactericidal titer (Enterococcus faecalis [30]) was 2048 reciprocal titer, the urinary bactericidal titer (Escherichia coli [31]) was 32800 reciprocal titer and the urinary bactericidal titer (Escherichia coli [32]) was 4096 reciprocal titer.
